# Compound activity: PubChem, Johns Hopkins Ion Channel Center
# Most compounds without a hit are left out; they make up all but 3.7% or so of the library.
# KCNK9 inh: blocks the human KCNK9 two-pore domain potassium channel | AID 488922 | Q9NPC2 | HEK293 KCNK9, FluxOR thallium flux fluorescence; stronger effect = lower value | B-score at 10 µM | actives 1.2% (n = 310,000);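 active = ratio B-score over 3 SD below the library mean, with starting fluorescence within 5 SD of its mean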;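 also: negative B-score means less thallium flux so channel inhibition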
# KCNQ1 pot: human KCNQ1 channel potentiation or activation; P51787; CHO-K1 KCNQ1, thallium flux FluxOR fluorescence; stronger effect = higher value; B-score at 10 µM; actives 0.35% (n = 310,000); AID 2648;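 active = fluorescence ratio B-score, a plate-corrected score, at least three library SD, with initial intensity B-score within 5 SD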
# Target sequence (P51787 whole entry, looked up): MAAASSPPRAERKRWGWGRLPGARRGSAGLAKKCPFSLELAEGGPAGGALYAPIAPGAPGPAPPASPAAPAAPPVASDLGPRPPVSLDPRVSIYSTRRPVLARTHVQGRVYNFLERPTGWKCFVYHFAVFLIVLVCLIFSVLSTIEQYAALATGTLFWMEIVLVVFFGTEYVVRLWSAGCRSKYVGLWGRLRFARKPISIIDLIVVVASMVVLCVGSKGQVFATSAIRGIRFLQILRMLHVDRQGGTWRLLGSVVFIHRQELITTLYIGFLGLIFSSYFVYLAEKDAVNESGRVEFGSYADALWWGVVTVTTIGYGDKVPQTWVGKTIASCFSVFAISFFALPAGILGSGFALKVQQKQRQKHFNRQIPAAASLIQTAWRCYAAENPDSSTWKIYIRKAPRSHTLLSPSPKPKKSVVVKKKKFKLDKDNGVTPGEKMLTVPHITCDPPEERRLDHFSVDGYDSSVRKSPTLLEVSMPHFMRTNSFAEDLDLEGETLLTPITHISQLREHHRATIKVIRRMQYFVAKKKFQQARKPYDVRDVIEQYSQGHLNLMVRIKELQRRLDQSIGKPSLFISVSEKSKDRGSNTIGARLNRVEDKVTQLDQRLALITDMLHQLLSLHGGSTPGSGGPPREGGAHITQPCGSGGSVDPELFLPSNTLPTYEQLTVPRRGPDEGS
#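 Material: CHO-K1 cells stably expressing KCNQ1. Medium: assay buffer for compound exposure, DMSO matched across wells. Reagent: K+/Tl+ depolarizing stimulus. Compound dosing: single-concentration screen. Times: 37 °C overnight plating, 90-min dark dye load, 20-min compound pretreatment. Technique: FluxOR Tl+ flux fluorescence.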
# KCNQ1 inh: inhibitors of human KCNQ1 potassium channel; P51787; CHO-K1 KCNQ1, FluxOR thallium flux fluorescence; stronger effect = higher value; B-score at 10 µM; actives 1.3% (n = 310,000);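 active = compounds whose thallium flux B-score, printed positive for inhibition, exceeds three library SD while starting fluorescence stays within three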;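 also: channel opened by potassium depolarization with thallium stimulus after 20 min compound exposure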
# KCNK3 inh: human KCNK3 channel inhibition, primary screen; CHO-KCNK3 thallium flux, FluxOR fluorescence; stronger effect = lower value; B-score at 10 µM; actives 0.84% (n = 340,000);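 active = B-score under library mean minus 4 SD, starting fluorescence ratio at most library mean plus 5 SD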;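 also: more negative B-score means stronger inhibition of thallium flux through KCNK3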
# Kir21 inh: inhibitors of mouse Kir2.1 inward-rectifier potassium channel; B-score at 10 µM; HEK293-Kir2.1, FluxOR thallium flux fluorescence; stronger effect = lower value; P35561; actives 0.85% (n = 310,000); AID 1672;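 active = fluorescence ratio B-score at or below minus 3 SD of library scores, with starting-brightness B-score within 2 SD, cut at about -4.2 in these data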;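 also: channel flux triggered by added potassium and thallium sulfate stimulus; B-score of peak minus minimum fluorescence over baseline after thallium stimulus; more negative B-score means stronger Kir2.1 block with less thallium influx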
# hERG protect: shields human hERG channel from block by proarrhythmic agents; Q12809; actives 0.51% (n = 310,000); activation (rescue from dofetilide block), less the hit threshold, % at 10 µM; CHO-hERG, FluxOR thallium flux, dofetilide IC70 present; AID 1511;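 active = activation above the mean of controls blocked by dofetilide plus 5 SD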;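 also: thallium influx through hERG after potassium depolarization seen as dye fluorescence rise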
# A number is an active result; i = inactive; nt = not tested or not shown.
SMILES,KCNK9 inh,KCNQ1 pot,KCNQ1 inh,KCNK3 inh,Kir21 inh,hERG protect
NNC(=O)c1ccc2nc(-c3ccc(Br)cc3)cn2c1,i,i,i,i,i,i
COc1cccc(NC(=S)N(CCCN2CCC(C)CC2)Cc2cccs2)c1,i,i,i,i,i,i
Cc1cccc(NC(=O)CN2C(=O)S/C(=C\c3ccc(-c4cccc(C(=O)O)c4C)o3)C2=O)c1,i,i,i,i,i,21.4
Cc1cc(C)nc(N(C#N)CCOc2ccc(Cl)cc2)n1,i,i,i,i,i,i
COc1ccc(CNC2c3ccccc3-c3ccccc32)cc1OC,i,i,i,i,-4.36,i
CCCCCn1c(=S)[nH]c2ncccc2c1=O,i,20,i,i,i,12
CN(Cc1c(F)cccc1Cl)C(=O)c1cc2ccccc2o1,i,i,i,i,i,i
Nc1[nH]n2c(=O)cc(-c3ccccc3)nc2c1N=Nc1ccc2c(c1)OCO2,i,i,i,nt,i,i
Cc1ccc(C(=O)N/N=C/c2ccc(-c3cccc(C(F)(F)F)c3)o2)cn1,i,i,i,i,i,i
O=C(CNS(=O)(=O)c1ccc(Br)cc1)NCc1ccncc1,i,i,i,i,i,i
CC(c1cccs1)N(Cc1ccco1)C(=S)Nc1ccc(F)c(Cl)c1 (configuration not stated),i,i,10,i,i,i
Cn1cc(/C=C2\SC(=S)N(NC(=O)c3ccccc3)C2=O)c2ccccc21,i,i,i,i,i,9.5
COc1cc(OC)cc(C(=O)N/N=C\c2ccoc2)c1,i,i,i,i,i,i
CCOc1ccc(Oc2cc(NC(=O)c3ccco3)cc([N+](=O)[O-])c2)cc1,nt,nt,nt,i,nt,nt
Fc1cccc2sc(Nc3nnc(-c4ccco4)o3)nc12,i,21,i,i,i,13.0
COc1ccc(C)cc1NC(=O)C(=O)NNC(=O)c1ccco1,i,29,i,i,i,34
C=CCn1c(=S)[nH]c2sc3c(c2c1=O)CCCC3,i,65,i,i,i,12
O=C(Nc1cccc(F)c1)c1ccc(Br)o1,i,i,i,i,i,i
O=C(Cc1ccccc1)NCC(=O)OCC(=O)c1cccs1,i,i,i,i,i,i
CN1CCN(C(CNC(=O)Nc2ccc(Cl)cc2)c2ccc(F)cc2)CC1 (configuration not stated),i,i,6,i,i,i
CC(OC(=O)Cc1c[nH]c2ccccc12)C(=O)Nc1ccccc1[N+](=O)[O-] (configuration not stated),i,i,i,i,-6.5,i
COc1cccc(N2CCN(C(=O)c3oc4ccccc4c3NC(=O)Cc3ccc(OC)c(OC)c3)CC2)c1,i,i,i,i,i,i
CCC1COCCS(=O)(=O)N1Cc1ccc(C)cc1 (configuration not stated),i,i,i,i,i,i
COc1ccc(/C=N/NC(=O)c2cc(-c3ccc(C)cc3C)nc3ccccc23)cc1COC(C)=O,i,i,i,-8.79,i,i
Cc1cccc(NC(=O)CSCC(=O)N2CCN(C(=O)c3ccco3)CC2)c1,nt,nt,nt,i,nt,nt
SMILES,KCNK9 inh,KCNQ1 pot,KCNQ1 inh,KCNK3 inh,Kir21 inh,hERG protect
O=C(NC1CC1)c1ccc2c(c1)C1C3CCC(C3)C1C(c1ccccc1)N2 (configuration not stated),i,i,i,i,i,5.2
Cc1ccc(Cl)cc1NC(=O)Cn1nc(-c2cccs2)ccc1=O,i,i,i,i,i,i
COc1ccc(NC(=O)CN(c2ccc(OC)c(Cl)c2)S(=O)(=O)c2ccccc2)c(OC)c1,i,i,6,i,i,i
C/C(=N/NC(=O)c1ccco1)c1ccc(NC(=O)c2ccc(F)cc2)cc1,i,i,i,i,i,i
CC(=O)Nc1ccc(S(=O)(=O)N2C(=O)c3cccc4cccc2c34)cc1,i,i,i,nt,i,i
CC1=CS(=O)(=O)CC1Sc1ncn[nH]1 (configuration not stated),i,i,i,i,i,4.7
Cc1ccc(S(=O)(=O)Nc2ccccc2-c2ccccc2NS(=O)(=O)c2ccc(C)cc2)cc1,i,i,7,i,i,i
OCCn1c(SCCOc2ccccc2)nc2ccccc21,i,i,i,i,i,i
CCOC(=O)c1cc(C)sc1NC(=O)CN1CCN(C(=O)c2ccco2)CC1,i,9,i,i,i,i
